In ChEMBL document CHEMBL1147726, “Prodrug forms of N-[(4-deoxy-4-amino-10-methyl)pteroyl]glutamate-gamma-[psiP(O)(OH)]-glutarate, a potent inhibitor of folylpoly-gamma-glutamate synthetase: synthesis and hydrolytic stability” (J Med Chem, 2006):

What was measured:
CHO [1] = experiment: Cytotoxicity against R2 mutant cells derived from CHO cells with reduced expression of RFC; type: functional, cell-based; details: Cricetulus griseus
Method in brief: (§1)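 CHO-derived cells grown in RPMI 1640 medium and exposed continuously to compound for 72 h. Serial dilutions were made in DMSO. Viability was read with a CellTiter-Blue assay. IC50 was taken from dose-response curves over 1 nM to 1 µM.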

CHO [2] = experiment: Cytotoxicity against Pro3 cells derived from CHO cells with fully functional reduced folate carrier; type: cell-based; details: Cricetulus griseus; method in brief: as §1
[3] = Half life of hydrolysis rate in phosphate buffer at pH 8.0; type: ADME
Method in brief: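 Prodrug was diluted into 20 mM phosphate buffer, pH 8.0, containing 5% DMSO, with serial dilutions made in the same phosphate. Loss of the parent ester and formation of products were monitored over time by HPLC (UV at 254 and 310 nm). t = 0 is autosampler injection. Ester decay was fit to pseudo-first-order kinetics to give the half-life.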

CHO [4] = experiment: Cytotoxicity in RFC deficient 43-10 cells derived from CHO cells transfected with human RFC cDNA; type: functional, cell-based; details: Cricetulus griseus; method in brief: as §1
[5] = Half life of hydrolysis rate in RPMI-1640 medium at pH 8.0; type: ADME
Method in brief: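 Prodrug stock was diluted into RPMI-1640 cell medium (pH 8.0) and filtered, and disappearance of the ester was followed by HPLC with UV detection at 254 and 310 nm. t = 0 is the time the autosampler injected the sample. The half-life was determined from the HPLC data.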

Structure (SMILES)	IC50 (CHO [1]) [nM]	IC50 (CHO [2]) [nM]	half-life [3] [h]	IC50 (CHO [4]) [nM]	half-life [5] [h]
COC(=O)CCC(CP(=O)(O)CCC(NC(=O)c1ccc(N(C)Cc2cnc3nc(N)nc(N)c3n2)cc1)C(=O)OC)C(=O)OC (configuration not stated)	> 1000	500	> 100	300	–
CN(Cc1cnc2nc(N)nc(N)c2n1)c1ccc(C(=O)NC(CCP(=O)(O)CC(CCC(=O)O)C(=O)O)C(=O)O)cc1 (configuration not stated)	> 1000	> 1000	–	> 1000	–
CN(Cc1cnc2nc(N)nc(N)c2n1)c1ccc(C(=O)NC(CCP(=O)(O)CC(CCC(=O)OCOC(=O)C(C)(C)C)C(=O)OCOC(=O)C(C)(C)C)C(=O)OCOC(=O)C(C)(C)C)cc1 (configuration not stated)	350	700	8	250	3
COP(=O)(CCC(NC(=O)c1ccc(N(C)Cc2cnc3nc(N)nc(N)c3n2)cc1)C(=O)OCOC(=O)C(C)(C)C)CC(CCC(=O)OCOC(=O)C(C)(C)C)C(=O)OCOC(=O)C(C)(C)C (configuration not stated)	> 1000	> 1000	3	800	1
